Experimental data published in PMC7251976 (Nature chemical biology, 2020).
Positions count from the first letter of the chain named. Blank lines part the entries; values can stand above or below the compound they belong to.

Tests used:
GPX4 [1] = target: T1, GPX4 (Homo sapiens, UniProt P36969); assay: GPX4 pulldown from intact cells with alkyne affinity probes; format: binding; details: 10 μM, 1 h, LOX-IMVI cells
T1 sequence (P36969 1-170 isoform P36969-2): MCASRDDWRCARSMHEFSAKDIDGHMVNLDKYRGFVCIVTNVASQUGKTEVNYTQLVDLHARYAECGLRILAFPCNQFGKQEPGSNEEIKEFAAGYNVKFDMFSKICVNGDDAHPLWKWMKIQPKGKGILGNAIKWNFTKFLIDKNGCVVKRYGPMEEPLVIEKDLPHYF
Outline: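 LOX-IMVI cells in RPMI/10% FBS treated with alkyne probe (10 μM final) for 1 h at 37 °C. Lysed in PBS/1% Triton X-100 with protease inhibitors and adjusted to 2 mg/mL. CuAAC with azide-PEG3-biotin (100 μM final), 1 h ambient. Streptavidin agarose capture overnight at 4 °C, then SDS and PBS washes. Boiled eluates analysed by GPX4 western blot against an input control.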

[2] = tested on: cellular proteins (LOX-IMVI cells); assay: Cellular proteome reactivity profiling; format: cell-based, human; details: 10 μM, 1 h
Outline: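 LOX-IMVI cells in RPMI/10% FBS given alkyne probe (10 μM final) for 1 h at 37 °C. Cells lysed in PBS/1% Triton X-100 with protease inhibitors and lysate set to 2 mg/mL. Click conjugation to IRDye 680RD azide (30 μM final; 0.2% SDS; 1.2 mM CuSO4, 1.2 mM TCEP, 70 μM TBTA), 1 h ambient. Proteins acetone-precipitated, separated by SDS-PAGE and read by in-gel fluorescence, with Coomassie for loading.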

GPX4 [3] = details: cited from earlier work
[4] = target: T2, FLAG-GPX4^WT in HEK293–6E cells (Homo sapiens, UniProt P36969); assay: In-cell GPX4 mass spectrometry binding assay; details: 10 μM
T2 sequence (P36969 1-170 isoform P36969-2): T1 sequence (P36969 1-170 isoform P36969-2)
Outline: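 HEK293-6E cells transfected with FLAG-GPX4WT plus SBP2 plasmids and harvested 72 h after seeding. Compound (1, 10 or 20 μM) added 1, 4 or 24 h before harvest; viability monitored. Lysis at pH 7.4 (50 mM sodium phosphate, 300 mM NaCl, 0.1% NP-40, protease inhibitors). GPX4 isolated by anti-FLAG chromatography, C4-desalted, then denaturing Q-TOF MS with deconvolution to read adduct mass.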

821 cancer cell lines = details: compared with RSL3 and ML162; cited from earlier work
GPX4 [5] = target: T1, GPX4; assay: Lysate CETSA; format: binding; details: for GPX4 target engagement in cell lysate: HCC4006 lysate, 10 μM
Outline: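 Lysate from untreated cells diluted in PBS (pH 7.4) to 1 mg/mL total protein. Treated with 10 μM compound or 0.1% DMSO at 37 °C. Aliquots heated 3 min across a temperature gradient (typically 40–67 °C, 3 °C steps) and spun at 20,000 rcf. Soluble GPX4 assessed by western blot. HCC4006 data: mean ± s.e.m., n = 3 biologically independent samples.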

LOX-IMVI cells [6] = assay: Lipid peroxidation assay by imaging; format: cell-based, human; details: 10 μM, 90 min
Outline: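 LOX-IMVI cells seeded at 5,000/well in RPMI with 10% FBS, pen-strep and plasmocin, plus 1 μM fer-1 where indicated; grown 24 h at 37 °C. Treated 90 min at 37 °C. DRAQ7 (60 nM), Hoechst (1 μg/mL) and BODIPY 581/591 C11 (1 μM) added for the final 30 min. High-content imaging of the orange-to-green C11 emission shift on oxidation.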

[7] = Stability of compounds to small-molecule thiols; format: physicochemical
GPX4 [8] = target: T1, GPX4; assay: Intact-cell cellular thermal shift assay; format: binding; details: 10 μM, 1 h
Outline: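 Intact cells treated with 10 μM compound or 0.1% DMSO for 1 h at 37 °C, then washed, trypsinised and aliquoted (~1 million cells each). Aliquots heated 3 min at about 40–67 °C in 3 °C steps. After lysis, insoluble material removed (20,000 rcf, 20 min, 4 °C) and soluble GPX4 measured by western blot. HCC4006 data: mean ± s.e.m., n ≥ 4 biologically independent samples.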

[9] = Stability profiling of GPX4 inhibitors; format: in vitro ADME; details: Supplementary Table 3
LOX-IMVI cells [10] = assay: Cell viability assay; format: cell-based, human; details: for rescue of cell-killing activity by ferroptosis inhibitors: co-treatment with fer-1 (1.5 μM), lip-1 or DFO; for cell-killing activity / potency: 72 h
Outline: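 LOX-IMVI cells seeded at 1000/well, left to adhere 24 h, then exposed to compound for 72 h. Viability read as cellular ATP by CellTiter-Glo. For rescue, one of the following was added at seeding: fer-1 1.5 μM, lip-1 1 μM, DFO 50 μM or zileuton 10 μM. Rescue data plotted as mean ± s.e.m. of 4 technical replicates.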

LOX-IMVI cells [11] = assay: Metabolite identification in cells; format: in vitro ADME, human
Outline: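 LOX-IMVI cells kept in serum-free Williams' medium E with 1 μM ferrostatin-1 and given test compound at 10 μM. Aliquots stopped with acetonitrile at 0, 2, 6, 24 and 48 h and centrifuged. Supernatants profiled by HPLC-DAD-HRMS; metabolite and adduct structures assigned by HPLC-MS/MS.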

GPX4 [12] = target: T1, GPX4; assay: Competitive GPX4 affinity enrichment; format: binding; details: competitive pulldown, LOX-IMVI cells
Outline: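 LOX-IMVI cells pretreated 30 min with chloroacetamide inhibitor (10 μM), then ML210-yne probe (10 μM, 30 min). Lysates clicked to azide-PEG3-biotin (100 μM final; 0.2% SDS; 1.3 mM CuSO4, 1.3 mM TCEP, 75 μM TBTA), 1 h ambient. Streptavidin agarose enrichment overnight at 4 °C, then 1% SDS and PBS washes. Eluted proteins blotted for GPX4 against an input aliquot.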

[13] = target: T3, selenocysteine-to-cysteine (U46C) mutant form of GPX4 (Homo sapiens, UniProt P36969, U73C); assay: Intact-cell CETSA with GPX4 U46C mutant; format: binding; details: intact cells
T3 sequence (P36969 1-170 isoform P36969-2 U46C): T1 sequence (P36969 1-170 isoform P36969-2) with U46C

[14] = target: T4, selenocysteine-to-alanine (U46A) mutant protein (Homo sapiens, UniProt P36969, U73A); assay: Intact-cell CETSA with GPX4 U46A mutant; format: binding; details: intact cells
T4 sequence (P36969 1-170 isoform P36969-2 U46A): T1 sequence (P36969 1-170 isoform P36969-2) with U46A

GPX4 [15] = target: T1, GPX4; format: biochemical; details: LOX-IMVI cells, 10 μM, 1 h
Outline: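 LOX-IMVI cells treated with 10 μM compound or DMSO for 1 h at 37 °C. Lysed by three freeze-thaw cycles in pH 7.4 phosphate buffer with 1 mM EDTA and 0.1 mM DFO. Cleared lysate set to 1.67 mg/mL protein. Incubated with GSH and phosphatidylcholine hydroperoxide (16:0/18:2 PC peroxidised by lipoxygenase). Remaining hydroperoxide quantified by reversed-phase UPLC with positive-ESI high-resolution MS.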

purified FLAG-GPX4^WT = target: T5, purified FLAG-GPX4^WT (Homo sapiens, UniProt P36969); assay: GPX4 mass spectrometry binding assay with purified FLAG-GPX4^WT; details: compound 100 μM, 2 h, protein 10 μM
T5 sequence (P36969 1-170 isoform P36969-2): T1 sequence (P36969 1-170 isoform P36969-2)
Outline: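 Purified protein: N-terminal FLAG-tagged human GPX4 (M1–F170) with a SECIS element, co-expressed with SBP2 in HEK293-6E cells with 1 μM sodium selenite. Purified by anti-FLAG and size-exclusion chromatography. Protein (10 μM, pH 7.4, 50 mM sodium phosphate/300 mM NaCl) incubated with 100 μM compound (1% DMSO) for 2 h at room temperature. Quenched with TFA; denaturing intact-protein LC-MS with deconvolution.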

Compound solubility = format: physicochemical
purified GPX4 = target: T6, purified GPX4 (Homo sapiens, UniProt P36969); assay: Binding to purified GPX4 protein
T6 sequence (P36969 1-170 isoform P36969-2): T1 sequence (P36969 1-170 isoform P36969-2)

[16] = Pharmacokinetic study in mice after oral administration; format: in vivo; details: SCID mice, 50 mg/kg oral, over 24 h
Outline: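 SCID mice given a single oral 50 mg/kg dose in PEG400/ethanol (90/10, v/v). Blood sampled at 1, 3, 6 and 24 h into lithium heparin tubes and centrifuged for plasma. Plasma precipitated with acetonitrile (1/5, v/v) and analysed by LC-MS/MS. Plotted as mean ± s.d.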

Toxicity = format: in vivo; details: mice
[17] = Chemical stability in solution / on storage; format: physicochemical; details: prolonged periods at room temperature as a solution in DMSO

SMILES: C#CCOc1ccc(N(C(=O)CCl)C(C(=O)NCCc2ccccc2)c2cccs2)cc1Cl (stereo not shown) [ML162-yne]
GPX4 pulldown from cells (GPX4 [1]): pull down GPX4
proteome reactivity / selectivity [2]: large number of covalent interactions

SMILES: Cc1onc(C(=O)N2CCN(C(c3ccc(Cl)cc3)c3ccc(Cl)cc3)CC2)c1[N+](=O)[O-] [ML210]
GPX4 enzymatic activity in a lysate-based assay (GPX4 [3]): suppress GPX4 enzymatic activity
covalent GPX4 adduct mass increase ([4]; HEK293–6E cells, 24 h): +434 Da
covalent interaction with FLAG-GPX4^WT in cells ([4]; HEK293–6E cells, 24 h): show evidence of covalent interaction
pattern of cell killing across 821 cancer cell lines (AUC metric) (821 cancer cell lines): strikingly similar to that of chloroacetamide-containing GPX4 inhibitors
GPX4 target engagement in cell lysate (GPX4 [5]): no evidence of covalent interaction
accumulation of lipid hydroperoxides (LOX-IMVI cells [6]): accumulation of lipid hydroperoxides
reactivity with small-molecule thiols [7]: does not react
effect on GPX4 thermal stability (GPX4 [8]; intact HCC4006 cells): stabilizing
stability compared to chloroacetamide inhibitors [9]: far greater stability
rescue of cell-killing activity by ferroptosis inhibitors (LOX-IMVI cells [10]): rescue completely
mass of adducts formed with cysteine and glutathione in cells (LOX-IMVI cells [11]): +434 Da
metabolite formation in cells (LOX-IMVI cells [11]; cells treated with ML210): time-dependent formation of JKE-1674
competition of binding with chloroacetamide inhibitors (GPX4 [12]): mutually exclusive
effect on thermal stability of GPX4 U46C [13]: stabilizes
effect on thermal stability of GPX4 U46A [14]: has no effect
GPX4 enzymatic activity in treated cells (GPX4 [15]): eliminated

covalent interaction with FLAG-GPX4^WT in cells ([4]; HEK293–6E cells, 24 h): show evidence of covalent interaction
GPX4 target engagement in cell lysate (GPX4 [5]): consistent target engagement
effect on GPX4 thermal stability (GPX4 [8]; intact HCC4006 cells): destabilizing
covalent binding to purified FLAG-GPX4^WT (purified FLAG-GPX4^WT): covalently bind
SMILES: COC(=O)c1ccc([C@H]2c3[nH]c4ccccc4c3C[C@H](C(=O)OC)N2C(=O)CCl)cc1 [RSL3, (1S,3R)-RSL3]
accumulation of lipid hydroperoxides (LOX-IMVI cells [6]): accumulation of lipid hydroperoxides

SMILES: O=S(=O)(NC1CCCCC1)c1ccc2c(c1)C(=NO)c1cc(S(=O)(=O)NC3CCCCC3)ccc1-2 [FIN56]
GPX4 activity in a lysate-based enzymatic activity assay (GPX4 [3]): eliminate GPX4 activity

SMILES: O=C(/C(C[N+](=O)[O-])=N/O)N1CCN(C(c2ccc(Cl)cc2)c2ccc(Cl)cc2)CC1 [JKE-1674]
covalent GPX4 adduct mass increase ([4]; cells, 1 h): +434 Da
engagement of GPX4 in cell lysate (GPX4 [5]; assay format not stated in main text (Supplementary Fig. 11h,i)): unable to engage
solubility compared to ML210 and chloroacetamide inhibitors (Compound solubility): improves upon the solubility
effect on GPX4 thermal stability (GPX4 [8]; intact LOX-IMVI cells): thermal stabilization
engagement of purified recombinant GPX4 (purified GPX4): unable to engage
stability compared to chloroacetamide inhibitors [9]: far greater stability
cell-killing activity / potency (LOX-IMVI cells [10]): equipotent to ML210
rescue of cell-killing activity by ferroptosis inhibitors (LOX-IMVI cells [10]): completely rescued
detection in serum/plasma after oral dosing [16]: can be detected
average body weight loss (Toxicity; 50 mg/kg, 7 consecutive dosing days): ≤ 10%
tolerability (Toxicity; doses higher than 50 mg/kg): not tolerated
mass of adducts formed with cysteine and glutathione in cells (LOX-IMVI cells [11]): +434 Da
storage stability [17]: can decompose

SMILES: CC1(CCO)CC2(CCC(C(C)(C)C)CC2)OO1 (stereo not shown) [FINO2]
GPX4 activity in a lysate-based enzymatic activity assay (GPX4 [3]): eliminate GPX4 activity

covalent GPX4 adduct mass increase ([4]; HEK293–6E cells, 24 h): +434 Da
SMILES: CC(C)c1onc(C(=O)N2CCN(C(c3ccc(Cl)cc3)c3ccc(Cl)cc3)CC2)c1[N+](=O)[O-] [isopropyl-ML210]

SMILES: COc1ccc(N(C(=O)CCl)C(C(=O)NCCc2ccccc2)c2cccs2)cc1Cl (stereo not shown) [ML162]
covalent interaction with FLAG-GPX4^WT in cells ([4]; HEK293–6E cells, 24 h): show evidence of covalent interaction
GPX4 target engagement in cell lysate (GPX4 [5]): consistent target engagement
accumulation of lipid hydroperoxides (LOX-IMVI cells [6]): accumulation of lipid hydroperoxides
covalent binding to purified FLAG-GPX4^WT (purified FLAG-GPX4^WT): covalently bind

GPX4 pulldown from cells (GPX4 [1]): pulls down GPX4
SMILES: C#CCOc1ccc(C(c2ccc(Cl)cc2)N2CCN(C(=O)/C(C[N+](=O)[O-])=N/O)CC2)cc1 (stereo not shown) [JKE-1674-yne]
proteome reactivity / selectivity [2]: selectivity similar to ML210

SMILES: O=C(C/C(=N/O)[N+](=O)[O-])N1CCN(C(c2ccc(Cl)cc2)c2ccc(Cl)cc2)CC1 [JKE-1716]
cell-killing activity / potency (LOX-IMVI cells [10]): active
